Data: ChEMBL document CHEMBL4387707, “Structure-Activity Relationships for Itraconazole-Based Triazolone Analogues as Hedgehog Pathway Inhibitors” (J Med Chem, 2019)
Converted amounts (≈) assume the structure as drawn. The source made the active and inactive calls. No cut-off for these calls is given here.

Assays:
Protein smoothened = Protein smoothened (Mus musculus, UniProt P56726); experiment: Inhibition of smo-mediated hedgehog signaling pathway in mouse ASZ001 cells assessed as decrease in Gli1 mRNA expression after 48 hrs by qPCR method; assay type: cell-based
In short: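 Gli1 mRNA measured by qPCR after 48 h incubation with compound, normalized to actin as internal control. Concentrations judged cytotoxic (by visual assessment and/or a significant drop in actin expression) were excluded from analysis. IC50 given as mean ± SEM of at least two separate experiments, each in triplicate.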

[1] = Kinetic solubility of the compound in PBS at pH 7.4 by UPLC-MS/MS analysis; assay type: physicochemical; conditions: read-out: Kinetic_solubility
Mus musculus = species on record: Mus musculus; experiment: Antiproliferative activity against mouse ASZ001 cells measured after 48 hrs by MTS/PMS assay; assay type: functional, cell-based
[2] = biological target: Voltage-gated inwardly rectifying potassium channel KCNH2 (Homo sapiens, UniProt Q12809); experiment: Inhibition of human ERG
Cytochrome P450 3A4 = Cytochrome P450 3A4 (Homo sapiens, UniProt P08684); experiment: Inhibition of CYP3A4 (unknown origin) using midazolam as substrate by UPLC-MS/MS analysis; assay type: ADME
[3] = Half life in human liver microsomes at 1 uM by UPLC-MS/MS analysis; assay type: ADME, Microsome
Medulloblastoma cell = experiment: Antiproliferative activity against medulloblastoma cells derived from conditional patched knockout mouse after 48 hrs by [3H]-thymidine incorporation assay; assay type: functional
In short: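 Cells are MERP medulloblastoma cells isolated from Math1-Cre-ER;Ptcfl/fl mouse tumors and cultured in vitro. Compounds were incubated for 48 h before the growth read-out. GI50 is the mean ± SEM of at least two separate experiments, each run in triplicate.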

[4] = Intrinsic clearance in human liver microsomes at 1 uM by UPLC-MS/MS analysis; assay type: ADME, Microsome

Sequence of Voltage-gated inwardly rectifying potassium channel KCNH2 (Q12809 whole entry): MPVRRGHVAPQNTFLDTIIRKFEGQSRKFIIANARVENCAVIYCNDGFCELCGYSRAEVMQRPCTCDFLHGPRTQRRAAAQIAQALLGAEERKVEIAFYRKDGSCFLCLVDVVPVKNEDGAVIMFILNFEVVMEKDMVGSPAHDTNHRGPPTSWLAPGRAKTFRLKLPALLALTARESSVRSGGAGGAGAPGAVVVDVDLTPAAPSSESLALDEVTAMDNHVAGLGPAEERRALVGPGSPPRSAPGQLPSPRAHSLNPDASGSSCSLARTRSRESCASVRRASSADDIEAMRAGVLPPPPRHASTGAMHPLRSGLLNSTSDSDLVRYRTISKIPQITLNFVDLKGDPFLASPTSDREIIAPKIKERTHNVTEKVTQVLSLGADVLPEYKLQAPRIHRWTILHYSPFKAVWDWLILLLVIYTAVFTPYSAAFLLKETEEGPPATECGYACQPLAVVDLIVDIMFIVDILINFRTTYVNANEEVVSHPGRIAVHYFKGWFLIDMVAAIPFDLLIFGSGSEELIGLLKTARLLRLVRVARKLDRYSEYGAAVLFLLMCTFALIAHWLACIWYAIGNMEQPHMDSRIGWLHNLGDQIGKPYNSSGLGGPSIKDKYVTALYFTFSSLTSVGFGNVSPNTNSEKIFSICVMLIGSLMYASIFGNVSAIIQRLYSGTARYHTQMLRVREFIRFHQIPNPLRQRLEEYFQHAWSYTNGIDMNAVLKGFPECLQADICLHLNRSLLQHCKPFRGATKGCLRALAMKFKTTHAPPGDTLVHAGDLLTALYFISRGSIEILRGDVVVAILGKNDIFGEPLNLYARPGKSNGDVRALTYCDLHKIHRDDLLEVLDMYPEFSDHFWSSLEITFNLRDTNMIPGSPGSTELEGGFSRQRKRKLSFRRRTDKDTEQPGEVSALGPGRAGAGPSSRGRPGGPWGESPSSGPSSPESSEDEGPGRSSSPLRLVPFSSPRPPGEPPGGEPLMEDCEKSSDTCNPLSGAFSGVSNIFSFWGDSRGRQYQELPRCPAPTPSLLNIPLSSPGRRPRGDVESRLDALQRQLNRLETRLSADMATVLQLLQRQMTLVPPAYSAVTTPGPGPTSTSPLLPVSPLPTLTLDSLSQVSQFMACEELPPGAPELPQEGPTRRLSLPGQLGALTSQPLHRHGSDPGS
Sequence of Cytochrome P450 3A4 (P08684 whole entry): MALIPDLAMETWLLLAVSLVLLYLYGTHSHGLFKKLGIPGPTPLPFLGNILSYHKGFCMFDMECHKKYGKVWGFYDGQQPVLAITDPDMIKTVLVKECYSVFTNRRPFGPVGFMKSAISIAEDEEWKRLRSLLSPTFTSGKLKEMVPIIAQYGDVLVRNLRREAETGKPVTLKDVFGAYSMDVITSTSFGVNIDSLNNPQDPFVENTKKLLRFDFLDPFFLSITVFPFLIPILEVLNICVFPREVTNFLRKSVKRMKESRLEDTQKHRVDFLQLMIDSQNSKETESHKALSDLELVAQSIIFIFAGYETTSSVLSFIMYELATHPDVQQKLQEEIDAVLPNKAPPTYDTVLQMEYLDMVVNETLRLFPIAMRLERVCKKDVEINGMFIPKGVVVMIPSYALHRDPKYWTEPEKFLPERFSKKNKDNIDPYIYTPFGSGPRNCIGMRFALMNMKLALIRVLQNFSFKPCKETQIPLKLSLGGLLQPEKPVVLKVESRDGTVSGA
Sequence of Protein smoothened (P56726 whole entry): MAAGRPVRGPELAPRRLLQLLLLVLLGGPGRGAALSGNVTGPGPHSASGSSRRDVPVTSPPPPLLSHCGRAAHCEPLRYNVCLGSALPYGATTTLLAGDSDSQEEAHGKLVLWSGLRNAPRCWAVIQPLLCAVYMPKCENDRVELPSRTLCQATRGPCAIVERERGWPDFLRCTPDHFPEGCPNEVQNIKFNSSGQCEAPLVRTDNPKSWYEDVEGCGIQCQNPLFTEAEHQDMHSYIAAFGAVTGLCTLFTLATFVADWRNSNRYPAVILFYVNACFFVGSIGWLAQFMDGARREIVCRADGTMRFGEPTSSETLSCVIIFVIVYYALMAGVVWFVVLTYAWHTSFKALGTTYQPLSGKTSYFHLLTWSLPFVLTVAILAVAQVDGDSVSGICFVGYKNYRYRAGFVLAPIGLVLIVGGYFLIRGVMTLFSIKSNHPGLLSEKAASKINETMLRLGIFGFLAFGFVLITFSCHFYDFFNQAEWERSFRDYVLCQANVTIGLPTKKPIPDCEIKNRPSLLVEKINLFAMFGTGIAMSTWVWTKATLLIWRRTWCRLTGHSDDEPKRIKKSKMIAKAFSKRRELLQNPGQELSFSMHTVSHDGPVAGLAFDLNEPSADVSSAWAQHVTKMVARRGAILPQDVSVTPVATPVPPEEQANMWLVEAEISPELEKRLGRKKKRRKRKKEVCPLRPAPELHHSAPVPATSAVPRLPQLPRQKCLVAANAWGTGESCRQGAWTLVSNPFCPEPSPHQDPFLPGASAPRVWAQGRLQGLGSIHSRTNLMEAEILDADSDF

C[C@]1(c2ccc(Cl)cc2Cl)OC[C@@H](COc2ccc(N3CCN(c4ccc([N+](=O)[O-])cc4)CC3)cc2)O1
IC50 (Protein smoothened): 0.26 µM

C[C@]1(c2ccc(Cl)cc2Cl)OC[C@@H](COc2ccc(N3CCN(c4ccc(N)cc4)CC3)cc2)O1
IC50 (Protein smoothened): 0.39 µM

C[C@@]1(c2ccc(Cl)cc2Cl)OC[C@@H](COc2ccc(N3CCN(c4ccc(-n5cn[nH]c5=O)cc4)CC3)cc2)O1
IC50 (Protein smoothened): 0.14 µM

C[C@@]1(c2ccc(Cl)cc2Cl)OC[C@@H](COc2ccc(N3CCN(c4ccc(NC(=O)c5ccccc5O)cc4)CC3)cc2)O1
IC50 (Protein smoothened): > 10 µM

C[C@]1(c2ccc(Cl)cc2Cl)OC[C@@H](COc2ccc(N3CCN(c4ccc(NC(=O)c5ccoc5)cc4)CC3)cc2)O1
IC50 (Protein smoothened): > 10 µM

C[C@]1(c2ccc(Cl)cc2Cl)OC[C@@H](COc2ccc(N3CCN(c4ccc(NC(=O)c5ccc6ccccc6c5)cc4)CC3)cc2)O1
IC50 (Protein smoothened): > 10 µM

C[C@@]1(c2ccc(Cl)cc2Cl)OC[C@@H](COc2ccc(N3CCN(c4ccc(NC(=O)c5ccc6ccccc6c5)cc4)CC3)cc2)O1
IC50 (Protein smoothened): > 10 µM

C[C@]1(c2ccc(Cl)cc2Cl)OC[C@@H](COc2ccc(N3CCN(c4ccc(NC(=O)c5cccc(Cl)c5)cc4)CC3)cc2)O1
IC50 (Protein smoothened): > 10 µM

CC(=O)c1cccc(C(=O)Nc2ccc(N3CCN(c4ccc(OC[C@@H]5CO[C@](C)(c6ccc(Cl)cc6Cl)O5)cc4)CC3)cc2)c1
solubility kinetic [1]: 1.4 nM (≈ 0.925 ng/mL)
Activity (Mus musculus): Active
inhibition (INH) [2]: < 1%
IC50 (Cytochrome P450 3A4): > 30 µM
t1/2 [3]: 11.4 min

CC[C@@H](C)n1ncn(-c2ccc(N3CCN(c4ccc(OC[C@@H]5CO[C@@](C)(c6ccc(Cl)cc6Cl)O5)cc4)CC3)cc2)c1=O (relative stereo)
solubility kinetic [1]: 1560 nM (≈ 996 ng/mL)
IC50 (Cytochrome P450 3A4): 1.02 µM

C[C@]1(c2ccc(Cl)cc2Cl)OC[C@@H](COc2ccc(N3CCN(c4ccc(NC(=O)c5cccnc5)cc4)CC3)cc2)O1
solubility kinetic [1]: 6.9 nM (≈ 4.27 ng/mL)
inhibition (INH) [2]: < 1%
GI50 (Medulloblastoma cell): 1.1 µM
IC50 (Cytochrome P450 3A4): > 20 µM
t1/2 [3]: 8.9 min

C[C@@]1(c2ccc(Cl)cc2Cl)OC[C@@H](COc2ccc(N3CCN(c4ccc(NC(=O)c5ccc(O)cc5)cc4)CC3)cc2)O1
IC50 (Protein smoothened): > 10 µM

C[C@@]1(c2ccc(Cl)cc2Cl)OC[C@@H](COc2ccc(N3CCN(c4ccc(NC(=O)c5cccnc5)cc4)CC3)cc2)O1
solubility kinetic [1]: 4.2 nM (≈ 2.6 ng/mL)
GI50 (Medulloblastoma cell): > 10 µM
IC50 (Cytochrome P450 3A4): > 30 µM
t1/2 [3]: 59.9 min

C[C@]1(c2ccc(Cl)cc2Cl)OC[C@@H](COc2ccc(N3CCN(c4ccc(-n5cn[nH]c5=O)cc4)CC3)cc2)O1
IC50 (Protein smoothened): 0.21 µM

C[C@@]1(c2ccc(Cl)cc2Cl)OC[C@@H](COc2ccc(N3CCN(c4ccc(NC(=O)c5ccncc5)cc4)CC3)cc2)O1
IC50 (Protein smoothened): > 10 µM

C[C@]1(c2ccc(Cl)cc2Cl)OC[C@@H](COc2ccc(N3CCN(c4ccc(NC(=O)c5ccncc5)cc4)CC3)cc2)O1
IC50 (Protein smoothened): > 10 µM

C[C@@]1(c2ccc(Cl)cc2Cl)OC[C@@H](COc2ccc(N3CCN(c4ccc(NC(=O)NN)cc4)CC3)cc2)O1
solubility kinetic [1]: 9.3 nM (≈ 5.32 ng/mL)
inhibition (INH) [2]: 2.2%
GI50 (Medulloblastoma cell): 0.5 µM
IC50 (Cytochrome P450 3A4): > 30 µM
t1/2 [3]: 20.1 min

C[C@]1(c2ccc(Cl)cc2Cl)OC[C@@H](COc2ccc(N3CCN(c4ccc(NC(=O)c5ccccc5O)cc4)CC3)cc2)O1
IC50 (Protein smoothened): 2.2 µM

C[C@]1(c2ccc(Cl)cc2Cl)OC[C@@H](COc2ccc(N3CCN(c4ccc(NC(=O)NN)cc4)CC3)cc2)O1
solubility kinetic [1]: 1.4 nM (≈ 0.801 ng/mL)
GI50 (Medulloblastoma cell): 2.8 µM
IC50 (Cytochrome P450 3A4): > 30 µM
t1/2 [3]: 11.5 min

C[C@]1(c2ccc(Cl)cc2Cl)OC[C@@H](COc2ccc(N3CCN(c4ccc(NC(=O)c5ccc(O)cc5)cc4)CC3)cc2)O1
IC50 (Protein smoothened): 3 µM

C[C@]1(c2ccc(Cl)cc2Cl)OC[C@@H](COc2ccc(N3CCN(c4ccc(NC(=O)c5ccccn5)cc4)CC3)cc2)O1
IC50 (Protein smoothened): 3.9 µM

C[C@@]1(c2ccc(Cl)cc2Cl)OC[C@@H](COc2ccc(N3CCN(c4ccc(N)cc4)CC3)cc2)O1
IC50 (Protein smoothened): 0.92 µM

C[C@@]1(c2ccc(Cl)cc2Cl)OC[C@@H](COc2ccc(N3CCN(c4ccc([N+](=O)[O-])cc4)CC3)cc2)O1
IC50 (Protein smoothened): 0.31 µM

COc1cccc(C(=O)Nc2ccc(N3CCN(c4ccc(OC[C@@H]5CO[C@](C)(c6ccc(Cl)cc6Cl)O5)cc4)CC3)cc2)c1
IC50 (Protein smoothened): 5.7 µM

C[C@@]1(c2ccc(Cl)cc2Cl)OC[C@@H](COc2ccc(N3CCN(c4ccc(NC(=O)c5ccccc5)cc4)CC3)cc2)O1
IC50 (Protein smoothened): > 10 µM

C[C@@]1(c2ccc(Cl)cc2Cl)OC[C@@H](COc2ccc(N3CCN(c4ccc(NC(=O)c5ccccn5)cc4)CC3)cc2)O1
IC50 (Protein smoothened): > 10 µM

CCC(C)n1ncn(-c2ccc(N3CCN(c4ccc(OCC5COC(Cn6cncn6)(c6ccc(Cl)cc6Cl)O5)cc4)CC3)cc2)c1=O (configuration not stated) [ITRACONAZOLE]
inhibition (INH) [2]: < 1%

C[C@]1(c2ccc(Cl)cc2Cl)OC[C@@H](COc2ccc(N3CCN(c4ccc(NC(=O)c5cccc(O)c5)cc4)CC3)cc2)O1
solubility kinetic [1]: 1.6 nM (≈ 1.02 ng/mL)
Activity (Mus musculus): Active
inhibition (INH) [2]: < 1%
GI50 (Medulloblastoma cell): 0.35 µM
IC50 (Cytochrome P450 3A4): 11.4 µM
t1/2 [3]: 19.9 min

C[C@]1(c2ccc(Cl)cc2Cl)OC[C@@H](COc2ccc(N3CCN(c4ccc(NC(=O)c5ccsc5)cc4)CC3)cc2)O1
IC50 (Protein smoothened): > 10 µM

C[C@]1(c2ccc(Cl)cc2Cl)OC[C@@H](COc2ccc(N3CCN(c4ccc(NC(=O)c5ccccc5)cc4)CC3)cc2)O1
IC50 (Protein smoothened): > 10 µM

C[C@@]1(c2ccc(Cl)cc2Cl)OC[C@@H](COc2ccc(N3CCN(c4ccc(NC(=O)c5cccc(O)c5)cc4)CC3)cc2)O1
solubility kinetic [1]: 1.4 nM (≈ 0.888 ng/mL)
CLH [4]: < 3 µL/min/mg
inhibition (INH) [2]: 1.2%
GI50 (Medulloblastoma cell): 2.8 µM
IC50 (Cytochrome P450 3A4): > 30 µM
t1/2 [3]: > 231 min

CC[C@@H](C)n1ncn(-c2ccc(N3CCN(c4ccc(OC[C@@H]5CO[C@](C)(c6ccc(Cl)cc6Cl)O5)cc4)CC3)cc2)c1=O (relative stereo)
solubility kinetic [1]: 800 nM (≈ 511 ng/mL)
IC50 (Cytochrome P450 3A4): > 20 µM
